Data on 13 compounds can be found in ChEMBL document CHEMBL1132106, “Synthesis, biological activity, and conformational analysis of four seco-D-15,19-bisnor-1alpha,25-dihydroxyvitamin D analogues, diastereomeric at C17 and C20” (1999).

Assay [1] concerns the target T1, Vitamin D3 receptor (Sus scrofa) (UniProt A3RGC1).
T1 sequence (whole entry): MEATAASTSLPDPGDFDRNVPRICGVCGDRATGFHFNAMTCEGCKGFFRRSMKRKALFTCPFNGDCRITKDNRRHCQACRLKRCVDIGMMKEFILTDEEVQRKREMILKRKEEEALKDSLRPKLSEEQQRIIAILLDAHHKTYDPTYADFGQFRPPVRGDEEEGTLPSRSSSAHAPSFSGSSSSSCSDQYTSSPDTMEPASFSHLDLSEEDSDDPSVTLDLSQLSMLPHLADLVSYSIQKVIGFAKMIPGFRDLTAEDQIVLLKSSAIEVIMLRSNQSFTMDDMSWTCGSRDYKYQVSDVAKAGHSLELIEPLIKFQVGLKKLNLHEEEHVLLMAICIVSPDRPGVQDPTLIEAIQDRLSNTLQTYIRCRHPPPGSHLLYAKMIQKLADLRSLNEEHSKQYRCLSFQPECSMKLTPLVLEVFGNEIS
Put plainly: Binding affinity for porcine intestinal Vitamin D3 receptor (VDR) relative to 1,25(OH)2D3 (100). In a few lines:
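Competition with [3H]1,25(OH)2D3 for receptor in high-speed supernatant of normal pig intestinal mucosa homogenate. Incubated 20 h at 4 °C, then dextran-coated charcoal phase separation. Relative affinity from the concentration displacing 50% of tracer, referenced to 1,25(OH)2D3 at 100%.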

For a further assay, the system named is Gallus gallus. Description: In Vivo evaluation for the calcemic activity in vitamin D-replete normal in ICA chick. Type of assay: functional.
For assay [2], the target named is T2, Vitamin D-binding protein (Rattus norvegicus) (UniProt P04276).
T2 sequence (whole entry): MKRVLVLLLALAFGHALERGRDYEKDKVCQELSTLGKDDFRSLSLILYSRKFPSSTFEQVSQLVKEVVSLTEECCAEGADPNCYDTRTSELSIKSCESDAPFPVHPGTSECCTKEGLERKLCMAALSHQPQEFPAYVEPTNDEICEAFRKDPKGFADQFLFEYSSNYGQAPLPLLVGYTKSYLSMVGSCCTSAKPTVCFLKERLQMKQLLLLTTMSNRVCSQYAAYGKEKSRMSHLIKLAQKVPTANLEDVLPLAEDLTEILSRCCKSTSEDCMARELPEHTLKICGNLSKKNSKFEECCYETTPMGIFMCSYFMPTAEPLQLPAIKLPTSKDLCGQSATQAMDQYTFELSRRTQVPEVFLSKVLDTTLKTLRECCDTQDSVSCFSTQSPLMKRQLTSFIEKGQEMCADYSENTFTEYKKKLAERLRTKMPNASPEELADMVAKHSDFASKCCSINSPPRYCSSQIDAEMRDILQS
Put plainly: Binding affinity for rat vitamin D binding protein (DBP) relative to 1,25(OH)2D3 (100).

For the next assay, the system named is HL-60. Description: In vitro induction of cell differentiation in HL-60 cells relative to 1,25(OH)2D3 (100). Type of assay: functional, Homo sapiens. In a few lines:
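HL-60 cells seeded at 4×10^4 cells/mL in RPMI 1640 with 20% FCS and gentamycin, 37 °C, 5% CO2. Compounds added in ethanol (final <0.2%) one day later, then cultured 4 days. Differentiation read as NBT reduction: 1×10^6 cells/mL mixed with PMA (200 ng/mL) and NBT ([…]), 30 min at 37 °C. Formazan-positive cells counted by hemacytometer.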

For assay [3], the system named is MCF7. Put plainly: Antiproliferative activity on MCF-7 cells relative to 1,25(OH)2D3 (100). Format: functional, Homo sapiens. The method, boiled down: (§1)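 MCF-7 cells grown in DMEM/F12 with 10% heat-inactivated FCS, glutamine, penicillin and streptomycin, 37 °C, 5% CO2. Seeded at 5×10^3 cells/well. Compounds added after 24 h and incubated 72 h. Then 1 μCi [3H]thymidine per well for 4 h, cells harvested and radioactivity counted. Triplicate cultures. Activity expressed relative to 1,25(OH)2D3 set at 100.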

Assay [4] has as its system Keratinocyte cell line. Description: Inhibition of human skin keratinocyte proliferation relative to 1,25(OH)2D3 (100). Format: functional. The method, boiled down:
(§2)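 Human foreskin keratinocytes isolated by overnight Dispase digestion and grown in serum-free keratinocyte medium with pituitary extract and EGF. Seeded at 5×10^3 cells/well in medium without insulin. After 1 day, serial dilutions added in ethanol (<0.2% final) for 72 h. Then [3H]thymidine 1 μCi/well for 2 h and incorporation counted.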

The target in assay [5] is T3, Vitamin D-binding protein (Homo sapiens) (UniProt P02774).
T3 sequence (whole entry): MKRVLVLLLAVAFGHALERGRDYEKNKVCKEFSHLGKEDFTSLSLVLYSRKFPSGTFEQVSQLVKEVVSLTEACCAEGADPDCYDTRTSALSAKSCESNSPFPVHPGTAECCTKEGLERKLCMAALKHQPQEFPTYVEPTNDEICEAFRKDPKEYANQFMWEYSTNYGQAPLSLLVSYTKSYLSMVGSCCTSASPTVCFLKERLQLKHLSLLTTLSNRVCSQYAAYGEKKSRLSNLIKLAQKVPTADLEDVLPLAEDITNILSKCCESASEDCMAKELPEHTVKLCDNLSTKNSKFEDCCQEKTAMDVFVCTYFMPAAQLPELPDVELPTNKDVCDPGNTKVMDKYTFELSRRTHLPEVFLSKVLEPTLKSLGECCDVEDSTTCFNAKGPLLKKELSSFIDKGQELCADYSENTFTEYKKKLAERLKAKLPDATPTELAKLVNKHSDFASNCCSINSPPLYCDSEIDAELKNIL
Put plainly: Binding affinity for human vitamin D binding protein (hDBP) relative to 1,25(OH)2D3 (100). The method, boiled down: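 Competition with [3H]1,25(OH)2D3 for human serum DBP (0.18 μM), purified by affinity chromatography. Ligands added in 5 μL ethanol. Incubated 3 h at 4 °C in 0.01 M Tris-HCl with 0.154 M NaCl, pH 7.4. Bound and free separated with cold dextran-coated charcoal. Activity expressed relative to 1,25(OH)2D3 set at 100.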

Assay [6] concerns Mus musculus. Put plainly: Hypercalcemic effect by daily sc injection of compound was measured as serum calcium concentration in vitamin D-replete normal NMRI mice relative to 1,25(OH)2D3 (100). Format: functional. In a few lines:
(§3)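 Vitamin D-replete normal NMRI mice given compound or solvent by daily subcutaneous injection for 7 consecutive days. Serum calcium concentration used as the read-out.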

Assay [7] concerns the target T2, Vitamin D-binding protein (Rattus norvegicus). Put plainly: Binding affinity for rat Vitamin D binding protein.
The subject of assay [8] is MCF7. Put plainly: In vitro cell proliferative activity on MCF-7 cells. Format: functional, Homo sapiens. In a few lines: as §1
Assay [9] concerns Keratinocyte cell line. Put plainly: In vitro proliferative activity on keratinocyte cells. Type of assay: functional, Homo sapiens. In a few lines:
as §2

Assay [10] relates to Mus musculus. Description: In Vivo evaluation for the calcemic activity in vitamin D-replete normal in NMRI mice. Format: functional. In a few lines: as §3

With `C=C1/C(=C\C=C2/CCC[C@]3(C)[C@@H]([C@@H](C)[C@H](C)CCC(C)(C)O)CC[C@@H]23)C[C@@H](O)C[C@@H]1O`, the figures for the Relative binding affinity in [1] and in [2] were 2000 and 0.25, respectively. Further, the ICA with Gallus gallus is 50. The Relative activity in the assay on HL-60 amounted to 11900.
As for `C[C@H](CCCC(C)(C)O)[C@@H](C)[C@@]1(C)CCC/C(=C\C=C2C[C@@H](O)C[C@H](O)C2)C1`, the Relative binding affinity in [1] was 45; in assay [5], 3. Besides, the Relative activity came out at 2000 with MCF7 [3], 5000 in the assay on Keratinocyte cell line [4] and 1000 in the assay with HL-60. In addition, in the assay with Mus musculus [6], the “Hypercalcemic activity relative to 1,25(OH)2D3 (=100)” value is reported as 13.
For `C=C1/C(=C\C=C2/CCC[C@]3(C)[C@@H]([C@@H](C)CCCC(C)(C)O)CC[C@@H]23)C[C@@H](O)C[C@@H]1O`, the Relative binding affinity turned out to be 88 in assay [1] and 0.2 in assay [5]. The “Hypercalcemic activity relative to 1,25(OH)2D3 (=100)” value with Mus musculus [6] is listed as 800. The same compound returned a Relative activity with HL-60 of 3000.
As for `C=C1/C(=C\C=C2/CCC[C@]3(C)[C@@H]([C@H](C)[C@H](C)CCC(C)(C)O)CC[C@@H]23)C[C@@H](O)C[C@@H]1O`, the Relative binding affinity in [1] was 1.7; in assay [2], 0.45. Besides, the ICA in the assay on Gallus gallus is recorded as 25. Moreover, the Relative activity with HL-60 was 1.3.
In the case of `C=C1/C(=C/C=C2/CCC[C@]3(C)C([C@H](C)CC#CC(C)(C)O)=CC[C@@H]23)C[C@@H](O)C[C@@H]1O`, the Relative binding affinity in [1] was 85; in assay [5], 0. In the assay on Mus musculus [6], the “Hypercalcemic activity relative to 1,25(OH)2D3 (=100)” value is listed as 8. Also, in the assay on HL-60, the Relative activity is reported as 950.
Taken in the same sequence, the figures for `C=C1/C(=C\C=C2/CCC[C@]3(C)[C@@H]([C@H](C)OCCC(C)(C)O)CC[C@@H]23)C[C@@H](O)C[C@@H]1O` [MAXACALCITOL] were 18, 0, 0.3 and 197.
For `C=C1/C(=C\C=C2/CCC[C@]3(C)[C@@H]([C@@H](C)[C@@H](C)CCC(C)(C)O)CC[C@@H]23)C[C@@H](O)C[C@@H]1O`, the Relative binding affinity in assay [1] worked out at 1; in assay [2], 0.25. The ICA with Gallus gallus was 0.1. In the assay on HL-60, the Relative activity was 8.
Regarding `C[C@@H](CCCC(C)(C)O)[C@H](C)[C@@]1(C)CCC/C(=C\C=C2C[C@@H](O)C[C@H](O)C2)C1`, the Relative binding affinity in assay [1] was found to be 9; in assay [5], 0. The values for the Relative activity with MCF7 [3], in the assay on Keratinocyte cell line [4] and with HL-60 were 90, 85 and 70, respectively. In the assay with Mus musculus [6], the “Hypercalcemic activity relative to 1,25(OH)2D3 (=100)” value is on record as 25.
For `C=C1/C(=C\C=C2/CCC[C@]3(C)[C@@H]([C@H](C)CCCC(C)(C)O)CC[C@@H]23)C[C@@H](O)C[C@@H]1O` [CALCITRIOL], the Binding affinity in assay [1], in assay [7] and in assay [5] was 100 throughout. The ICA with Gallus gallus is given as 100. Besides, the Activity in the assay on MCF7 [8], with Keratinocyte cell line [9] and with HL-60 was 100 in each case. Moreover, the “Ca2+ serum” value in the assay on Mus musculus [10] is recorded as 100.
Regarding `C[C@H](CCCC(C)(C)O)[C@H](C)[C@@]1(C)CCC/C(=C\C=C2C[C@@H](O)C[C@H](O)C2)C1`, the figures for the Relative binding affinity in assay [1] and in [5] were 8 and 0, respectively. The Relative activity in the assay with MCF7 [3] was 75; in the assay with Keratinocyte cell line [4], 60; in the assay with HL-60, 75. For the same compound, the “Hypercalcemic activity relative to 1,25(OH)2D3 (=100)” value with Mus musculus [6] is 0.25.
With `C[C@H]([C@@H](C)CCCC(C)(C)O)[C@@]1(C)CCC/C(=C\C=C2C[C@@H](O)C[C@H](O)C2)C1`, the results for the Relative binding affinity in assay [1] and in [5] were 10 and 0, respectively. Further, the Relative activity in the assay on MCF7 [3] is 40; with Keratinocyte cell line [4], 80; in the assay on HL-60 it was 10. Besides, in the assay on Mus musculus [6], the “Hypercalcemic activity relative to 1,25(OH)2D3 (=100)” value is recorded as 0.25.
`C=C1/C(=C\C=C2/CCC[C@]3(C)[C@@H]([C@H](C)[C@@H](C)CCC(C)(C)O)CC[C@@H]23)C[C@@H](O)C[C@@H]1O`: the values for the Relative binding affinity in assay [1] and in assay [2] were 33 and 67, respectively. Further, the ICA in the assay with Gallus gallus is given as 50. Moreover, in the assay with HL-60, the Relative activity worked out at 100.
For the compound `C[C@H](CCCC(C)(C)O)[C@H]1CC[C@H]2/C(=C/C=C3C[C@@H](O)C[C@H](O)C3)CCC[C@]12C`, the Relative binding affinity in assay [1] was determined as 30; in assay [5], 48. For the same compound, the “Hypercalcemic activity relative to 1,25(OH)2D3 (=100)” value in the assay with Mus musculus [6] is given as 0.3. In the assay with HL-60, this compound returned a Relative activity of 90.
